According to the EternaBench riboswitch data:

Tested on: MS2 coat protein
Experiment: apparent Kd, MS2 coat protein; higher = weaker binding; RNA-MaP array; FMN 200 µM where present
How it was run: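 Stalled E. coli RNA polymerase transcribed the designs on Illumina sequencing-chip clusters. SNAP-549-labelled MS2 coat protein was titrated from 0.7 or 1.5 nM, doubling to 3 µM, without and then with constant ligand, in 100 mM Tris-HCl pH 7.5, 80 mM KCl, 4 mM MgCl2, BSA, DTT, yeast tRNA and Tween-20. Per-cluster binding curves were fitted to green signal normalised to red-channel RNA signal and control-cluster median Fmax. The apparent Kd is the median of the filtered fits.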

[1] = designed as: OFF switch for flavin mononucleotide, no ligand
[2] = ligand present: flavin mononucleotide, designed as: OFF switch for flavin mononucleotide
[3] = designed as: ON switch for flavin mononucleotide, no ligand
[4] = ligand present: flavin mononucleotide, designed as: ON switch for flavin mononucleotide

UGAUAGGACAGAGGAUAUACGUGCUAGAGAUACUAGCAAAAUAUCCUUACAUGAGGAUCACCCAUGUAGAAGGCUGUCCUAUCU
apparent Kd [1]: 20 nM
apparent Kd [2]: 20.2 nM

GGUCUUCAAGUCAGGAUAUCGUCUAAUAGAUAUAACGAGAAGGGACAUGAGGAUCACCCAUGUCGUCUCAUCAG
apparent Kd [1]: 23.6 nM
apparent Kd [2]: 69.1 nM

GUGGCGACUGAGAAGGUACGCAUAAAAGAGAAGUAAGGAUAUCAGUCACAUGAGGAUCACCCAUGUGUUGGAAAGAUCCUUAAA
apparent Kd [1]: 10.4 nM
apparent Kd [2]: 37.9 nM

AAUUAUAUACAGAAGGAGUUAAAAGGAGUAUUACUAGGAUAUGUUCACAUGAGGAUCACCCAUGUCAUAUUGGGAUUUAUUUUU
apparent Kd [1]: 27.2 nM
apparent Kd [2]: 25.7 nM

UUGGCGCGAUCCUGGGUCUCACAUGAGGAUCACCCAUGUAGAGAGGAUAUGCAUAGGGCCCAUUGGCAGAAGGCUCUACAUGAG
apparent Kd [1]: 101 nM
apparent Kd [2]: 47.3 nM

AUGUUUAAUGCAGGAUAUGAUUAACAUGAGGAUCACCCAUGUGGUGUUGUGAGUAAGGAGAGUGAUCAGAAGGGCAUUUUUUUU
apparent Kd [3]: 592 nM
apparent Kd [4]: 540 nM

UAAUAGGGAGGAUAUCCAAUAUAUGACAUGAGGAUCACCCAUGUUUCCACUCGUACCUCCGGAGAAGGCCCAUAAU
apparent Kd [1]: 21 nM
apparent Kd [2]: 18.7 nM

UUAAUGUGAGGAUAUCAAGUGUGAUAGAGUAAUGGUAAAUAUGAGAAGGCACAUGAGGAUCACCCAUGUUCUUC
apparent Kd [1]: 15.7 nM
apparent Kd [2]: 17.4 nM

GGACAGUAAGGAUAUUGAGUCGGACAACGCCGACAGCUAGUCGAGAAGGUACAUGAGGAUCACCCAUGUCAAGU
apparent Kd [1]: 19.8 nM
apparent Kd [2]: 18 nM

AGAUAACACCAGAAGGACAUGAGGAUCACCCAUGUAGGAUAUGGGCAUCACUCGAGAAAGAAAAGACCAAAUGGACACAUGGUC
apparent Kd [3]: 162 nM
apparent Kd [4]: 12.8 nM

GGGCCGUAGUAGAAGGGAUAUACGAUUGGUAUAUCAGGAUAUACAUGAGGAUCACCCAUGUUCUAACAGUGAUAGUCCUCCCUA
apparent Kd [1]: 23 nM
apparent Kd [2]: 54.8 nM

AAAAAAAAAAGGCAGGAUAUCCAAAAAAAAACAUGAGGAUCACCCAUGUAAAAAAAAAAAAAAUGGGAGAAGGGUCAAAAAAAAAA
apparent Kd [3]: 88.8 nM
apparent Kd [4]: 34 nM

GGUGCGUCUGUGAGGAUAUGCUGGUCCUUGGAUCAGCAGAAGGCACAUGAGGAUCACCCAUGUGGUGUCGUACC
apparent Kd [1]: 233 nM
apparent Kd [2]: 129 nM

UGUUGUAUUACAGGAUAUCUAUUAGUUUUAGUUAGAGAAGGGUAUUCACAUGAGGAUCACCCAUGUAUAUACGAGGAAGUUGUG
apparent Kd [3]: 44.1 nM
apparent Kd [4]: 49.1 nM

UUAUACGUUGAGGAUAUGCGACUGUUUUAAGUUGUAGAAGGCGAUACAUGAGGAUCACCCAUGUUUAUGGGCAU
apparent Kd [1]: 240 nM
apparent Kd [2]: 327 nM

CUUUUGUGAGGAUAUUAGUAGUAAAUGAUUAAAAUUAUUACUGAGAAGGCACAUGAGGAUCACCCAUGUUCCUC
apparent Kd [1]: 45.1 nM
apparent Kd [2]: 655 nM

AGUCCAGAAGGAUAUACAUAGGUGAAAAAAAAAAAAAAACUACAUGAGGAUCACCCAUGUAGAAGGUCUGGACA
apparent Kd [1]: 93.5 nM
apparent Kd [2]: 46 nM

GGUGGACAUGAGGAUCACCCAUGUGAGGAUAUCGGCCGGCUCGUGGUGGCUGGCUUCUCGAGAAGGCGCAUAGU
apparent Kd [1]: 69.4 nM
apparent Kd [2]: 118 nM

UUAUAAAAUAAAGGAUAUUCAUACCGGAAACGGACAUGAGGAUCACCCAUGUGGCGAAAGCCUUGGGAGAAGGUUAAAAUAUAU
apparent Kd [3]: 441 nM
apparent Kd [4]: 317 nM

AAUGCCGUAGGAUAUAUAUGGCAGAUCGCACGUCCUGAAAGACAUGAGGAUCACCCAUGUAGAAGGGCGGAAAC
apparent Kd [1]: 14.7 nM
apparent Kd [2]: 17 nM

AAGUGUAUAGGAUAUGCGUGGAAAAGGUGUAUUCACCAGCGACAUGAGGAUCACCCAUGUAGAAGGGUAUGUAA
apparent Kd [1]: 94.6 nM
apparent Kd [2]: 54.5 nM

AUUUAGAGAGGAUAUAUAAAGUGAAACAUGAGGAUCACCCAUGUAAUUUUAUGGAUGUAAAUAGAAGGCUCAUUUU
apparent Kd [1]: 38.2 nM
apparent Kd [2]: 29.4 nM

CCAAGCUGUGUGAGGAUAUGCUGAACCUUGGUUCAGCAGAAGGCACAUGAGGAUCACCCAUGUGAAGAGCUUGG
apparent Kd [1]: 17.3 nM
apparent Kd [2]: 69.3 nM
